Data on three molecules can be found in ChEMBL document CHEMBL4196166 (J Med Chem, 2018).

The term IC50 denotes the point on the concentration scale where inhibition reaches its midpoint. What is called Ki is the equilibrium dissociation constant of an inhibitor or competing ligand from its target.

Active and inactive are the calls of the source. The rule behind the calls is not given here. A value given as a limit tells only on which side of the number the result lay.

Data set [1] concerns the target Plasma kallikrein (Homo sapiens, UniProt P03952). The data set can be described thus: Inhibition of human plasma kallikrein using chromogenic L-pyroGlu-L-Pro-L-Arg-p-nitroaniline as substrate by fluorescence assay.
For data set [2], the target named is Plasminogen (Homo sapiens, UniProt P00747). The experiment in a line: Inhibition of plasmin (unknown origin) using chromogenic H-D-Ile-L-Pro-L-Arg-p-nitoraniline as substrate by […].
For data set [3], the system named is Rattus norvegicus. The data set can be described thus: Antikaliuretic effect in Sprague-Dawley rat assessed as increase in acetazolamide-induced Na+ excretion at 1.5 mg/kg, iv measured after 6 hrs post dose relative to acetazolamide-treated control. The settings on record: in vivo. It counts as ADME, organism-based. In outline:
(§1)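 Male 21-week-old Sprague-Dawley rats, 8 per group. One ip injection of 25 mg/kg acetazolamide (25 mg/mL in 0.9% saline, 1 mL/kg) or vehicle, then one iv injection of 1.5 mg/kg compound (1.5 mg/mL, 1 mL/kg) in 50 mM acetate buffer pH 5.5/5% DMSO, with 0.5% Tween-80 for some compounds. Total urine collected in metabolic cages over 6 h. Urine Na+ and K+ measured on a biochemistry analyzer. Mean ± SEM reported.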

Data set [4] addresses T1, Urokinase-type plasminogen activator (Homo sapiens, UniProt P00749). The experiment in a line: Inhibition of human kidney uPA using chromogenic H-D-Ile-L-Pro-L-Arg-p-nitoraniline as substrate by fluorescence assay. In outline:
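Enzyme was uPA from human kidney cells at 10 nM final. […] Absorbance change at 405 nm gave initial rates. IC50 from a sigmoidal fit of % residual activity vs log concentration.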

In data set [5] the target is Urokinase-type plasminogen activator (Mus musculus, UniProt P06869). The experiment in a line: Inhibition of mouse uPA using Z-Gly-Gly-Arg-AMC as substrate after 15 mins by fluorescence assay.
Data set [6] concerns the target Vitamin K-dependent protein C (Homo sapiens, UniProt P04070). The data set can be described thus: Inhibition of activated protein C (unknown origin) using chromogenic L-pyroGlu-L-Pro-L-Arg-p-nitroaniline as substrate by fluorescence assay.
Data set [7] addresses Prothrombin (Homo sapiens, UniProt P00734). The experiment in a line: Inhibition of thrombin (unknown origin) using chromogenic H-D-Ile-L-Pro-L-Arg-p-nitoraniline as substrate by […].
Data set [8] relates to HEK293. The data set can be described thus: Cytotoxicity against HEK293 cells assessed as reduction in cell viability after 48 hrs by CellTiter 96 Aqueous One solution cell proliferation assay. It counts as cell-based. The following applies: Homo sapiens, HEK293, 48 h. In a few lines: (§2)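 Cells grown in DMEM high glucose with 10% heat-inactivated FCS, seeded at 5000/well and left 18 h. Compounds added at 1 nM–100 µM final (0.2% vehicle), n = 4 wells per concentration, with colour blanks. After 48 h, MTS reagent added for 2 h and A490 read. IC50 from a variable-slope sigmoidal fit.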

The subject of data set [9] is Rattus norvegicus. The data set can be described thus: Diuretic effect in Sprague-Dawley rat assessed as increase in acetazolamide-induced urine volume at 1.5 mg/kg, iv measured after 6 hrs post dose relative to acetazolamide-treated control. The settings on record: in vivo. It counts as ADME, organism-based. In outline: as §1
The target of data set [10] is Tissue-type plasminogen activator (Homo sapiens, UniProt P00750). The data set can be described thus: Inhibition of tPA (unknown origin) using chromogenic H-D-Ile-L-Pro-L-Arg-p-nitoraniline as substrate by […].
Data set [11] deals with Rattus norvegicus. The data set can be described thus: Antikaliuretic effect in Sprague-Dawley rat assessed as decrease in acetazolamide-induced K+ excretion at 1.5 mg/kg, iv measured after 6 hrs post dose relative to acetazolamide-treated control. The settings on record: in vivo. Format: ADME, organism-based. On the set-up: scale not given: the % may be the effect or the level left. In a few lines:
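Male 21-week-old Sprague-Dawley rats, 8 per group. Given 25 mg/kg acetazolamide ip (0.9% saline), then 1.5 mg/kg compound iv (50 mM acetate buffer pH 5.5/5% DMSO, plus 0.5% Tween-80 for some analogs). Vehicle-only group included. Total urine collected in metabolic cages over 6 h. Urine Na+ and K+ measured on a biochemistry analyzer; compared with acetazolamide controls.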

The test system of data set [12] is HepG2. The experiment in a line: Cytotoxicity against human HepG2 cells assessed as reduction in cell viability after 48 hrs by CellTiter 96 Aqueous One solution cell proliferation assay. It counts as functional, cell-based. The following applies: HepG2, 48 h. In a few lines: as §2
The subject of data set [13] is HT-1080. The data set can be described thus: Cytotoxicity against human HT1080 cells assessed as reduction in cell viability after 48 hrs by CellTiter 96 Aqueous One solution cell proliferation assay. Format: functional, cell-based. The following applies: HT-1080, 48 h. In outline:
as §2

The target of data set [14] is T1, Urokinase-type plasminogen activator. The data set can be described thus: Inhibition of human kidney uPA using Z-Gly-Gly-Arg-AMC as substrate measured over 15 mins by fluorescence assay.
Data set [15] has as its target Coagulation factor XI (Homo sapiens, UniProt P03951). The data set can be described thus: Inhibition of factor 11a (unknown origin) using chromogenic L-pyroGlu-L-Pro-L-Arg-p-nitroaniline as substrate by […].
Data set [16] has as its target Coagulation factor X (Homo sapiens, UniProt P00742). The experiment in a line: Inhibition of factor 10a (unknown origin) using chromogenic H-D-Ile-L-Pro-L-Arg-p-nitoraniline as substrate by fluorescence assay.
In data set [17] the test system is Homo sapiens. The experiment in a line: Antitumor activity against human AsPC1 cells xenografted in BALB/c nu/nu mouse co-implanted with human PSC assessed as reduction in tumor volume at 10 mg/kg/day, ip measured after 28 days post first dose. Format: functional, organism-based. In a few lines: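 Orthotopic AsPC-1 plus human stellate cell co-implant (1×10^6 each) in the pancreatic tail of female nude BALB/c nu/nu mice. From day 7, dosed for 4 weeks (n = 4/group) with 10 mg/kg/day ip in acetate pH 5.5/DMSO/Kolliphor vehicle, or gemcitabine 75 mg/kg gavage twice weekly. Tumors resected at 4 weeks after first injection and measured with calipers by two observers. Volume = 1/2(length×breadth×width). Mean ± SEM.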
(In general: A xenograft is tissue or cells of one species grown in another, often human tumour cells in immunodeficient mice.)

Sequence of Urokinase-type plasminogen activator (Mus musculus, UniProt P06869) (P06869 21-178 limits assumed): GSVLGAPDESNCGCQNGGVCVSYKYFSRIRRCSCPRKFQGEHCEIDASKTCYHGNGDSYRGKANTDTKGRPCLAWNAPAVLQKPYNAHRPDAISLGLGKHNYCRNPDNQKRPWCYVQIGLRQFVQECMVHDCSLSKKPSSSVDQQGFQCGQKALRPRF
Sequence of Urokinase-type plasminogen activator (Mus musculus, UniProt P06869) (P06869 180-433 limits assumed): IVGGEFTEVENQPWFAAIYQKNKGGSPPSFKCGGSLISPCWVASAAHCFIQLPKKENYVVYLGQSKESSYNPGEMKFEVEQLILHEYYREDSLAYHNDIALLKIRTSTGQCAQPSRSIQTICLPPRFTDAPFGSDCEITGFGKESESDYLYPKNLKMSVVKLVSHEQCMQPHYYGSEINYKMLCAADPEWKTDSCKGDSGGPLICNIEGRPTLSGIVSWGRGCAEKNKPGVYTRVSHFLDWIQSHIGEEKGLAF
Sequence of Tissue-type plasminogen activator (P00750 whole entry): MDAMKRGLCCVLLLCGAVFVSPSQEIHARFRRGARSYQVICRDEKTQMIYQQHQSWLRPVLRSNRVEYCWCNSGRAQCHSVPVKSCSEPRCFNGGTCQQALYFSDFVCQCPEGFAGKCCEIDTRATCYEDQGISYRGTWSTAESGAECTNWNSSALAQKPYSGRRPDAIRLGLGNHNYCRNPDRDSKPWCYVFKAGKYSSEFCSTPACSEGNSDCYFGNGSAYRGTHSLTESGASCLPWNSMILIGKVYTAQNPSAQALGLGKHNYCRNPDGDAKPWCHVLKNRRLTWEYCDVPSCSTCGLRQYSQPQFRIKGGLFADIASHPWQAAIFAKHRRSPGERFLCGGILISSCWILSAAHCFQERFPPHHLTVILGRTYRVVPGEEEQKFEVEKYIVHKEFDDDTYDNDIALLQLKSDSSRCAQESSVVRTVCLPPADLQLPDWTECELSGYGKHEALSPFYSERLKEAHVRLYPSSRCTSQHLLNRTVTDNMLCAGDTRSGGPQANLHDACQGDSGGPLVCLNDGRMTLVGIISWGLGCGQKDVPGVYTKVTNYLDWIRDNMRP
Sequence of Plasminogen (P00747 97-580 limits assumed): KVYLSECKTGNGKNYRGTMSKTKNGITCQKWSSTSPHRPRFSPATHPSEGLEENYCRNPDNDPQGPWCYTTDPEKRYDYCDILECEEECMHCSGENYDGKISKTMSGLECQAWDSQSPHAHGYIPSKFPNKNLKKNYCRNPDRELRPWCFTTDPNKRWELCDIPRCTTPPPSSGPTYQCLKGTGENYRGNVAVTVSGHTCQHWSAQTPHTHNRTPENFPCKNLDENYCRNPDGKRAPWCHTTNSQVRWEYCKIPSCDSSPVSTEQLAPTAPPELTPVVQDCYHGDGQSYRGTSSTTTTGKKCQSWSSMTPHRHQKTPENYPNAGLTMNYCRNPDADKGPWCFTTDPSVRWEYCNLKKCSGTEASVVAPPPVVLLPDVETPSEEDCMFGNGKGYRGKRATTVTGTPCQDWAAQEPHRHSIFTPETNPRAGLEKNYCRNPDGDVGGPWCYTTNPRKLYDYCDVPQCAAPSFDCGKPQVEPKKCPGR
Sequence of Plasminogen (P00747 581-810 limits assumed): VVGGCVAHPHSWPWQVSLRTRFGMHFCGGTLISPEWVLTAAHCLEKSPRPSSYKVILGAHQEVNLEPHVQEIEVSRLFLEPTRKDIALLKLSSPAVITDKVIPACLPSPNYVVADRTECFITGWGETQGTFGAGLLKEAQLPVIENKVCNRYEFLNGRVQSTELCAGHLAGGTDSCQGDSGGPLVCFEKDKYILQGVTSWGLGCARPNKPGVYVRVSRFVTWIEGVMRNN
Sequence of Vitamin K-dependent protein C (P04070 43-197 limits assumed): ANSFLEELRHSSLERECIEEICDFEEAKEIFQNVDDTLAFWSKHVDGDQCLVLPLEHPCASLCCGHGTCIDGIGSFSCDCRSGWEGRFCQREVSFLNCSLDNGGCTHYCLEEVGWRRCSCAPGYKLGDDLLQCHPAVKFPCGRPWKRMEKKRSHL
Sequence of Vitamin K-dependent protein C (P04070 212-461 limits assumed): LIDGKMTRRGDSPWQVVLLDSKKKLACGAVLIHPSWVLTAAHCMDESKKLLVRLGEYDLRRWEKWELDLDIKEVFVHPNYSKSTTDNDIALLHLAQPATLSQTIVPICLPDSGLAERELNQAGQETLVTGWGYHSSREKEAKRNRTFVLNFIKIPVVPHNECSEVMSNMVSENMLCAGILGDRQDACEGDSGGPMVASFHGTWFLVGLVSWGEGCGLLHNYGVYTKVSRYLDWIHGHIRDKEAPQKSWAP
Sequence of Coagulation factor X (P00742 41-179 limits assumed): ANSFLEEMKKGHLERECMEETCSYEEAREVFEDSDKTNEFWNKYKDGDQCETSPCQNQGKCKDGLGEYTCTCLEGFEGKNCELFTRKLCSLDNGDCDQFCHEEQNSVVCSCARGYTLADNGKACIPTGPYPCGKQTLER
Sequence of Coagulation factor X (P00742 235-488 limits assumed): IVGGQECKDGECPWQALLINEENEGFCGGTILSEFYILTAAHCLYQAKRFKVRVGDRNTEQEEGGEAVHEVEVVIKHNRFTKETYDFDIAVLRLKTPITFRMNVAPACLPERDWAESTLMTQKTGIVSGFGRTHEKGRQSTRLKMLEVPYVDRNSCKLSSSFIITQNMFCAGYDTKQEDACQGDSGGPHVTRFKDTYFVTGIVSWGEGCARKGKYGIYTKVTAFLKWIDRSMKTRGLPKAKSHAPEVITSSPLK
Sequence of Coagulation factor XI (P03951 19-387 limits assumed): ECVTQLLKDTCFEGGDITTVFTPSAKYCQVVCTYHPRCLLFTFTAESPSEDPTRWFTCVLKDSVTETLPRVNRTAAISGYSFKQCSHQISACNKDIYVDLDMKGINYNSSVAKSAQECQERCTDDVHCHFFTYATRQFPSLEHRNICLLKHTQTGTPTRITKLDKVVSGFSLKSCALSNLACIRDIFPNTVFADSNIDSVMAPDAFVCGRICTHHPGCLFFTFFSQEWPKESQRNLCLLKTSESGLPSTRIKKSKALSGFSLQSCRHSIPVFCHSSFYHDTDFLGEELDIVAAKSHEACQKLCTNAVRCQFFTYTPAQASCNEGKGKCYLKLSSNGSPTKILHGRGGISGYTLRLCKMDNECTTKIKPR
Sequence of Coagulation factor XI (P03951 388-625 limits assumed): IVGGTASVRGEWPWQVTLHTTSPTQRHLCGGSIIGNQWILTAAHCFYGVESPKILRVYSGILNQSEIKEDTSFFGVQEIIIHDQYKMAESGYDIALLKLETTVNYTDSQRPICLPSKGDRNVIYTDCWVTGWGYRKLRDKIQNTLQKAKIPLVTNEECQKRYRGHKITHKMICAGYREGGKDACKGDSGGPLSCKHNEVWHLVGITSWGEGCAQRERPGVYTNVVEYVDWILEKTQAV
Sequence of Plasma kallikrein (P03952 20-390 limits assumed): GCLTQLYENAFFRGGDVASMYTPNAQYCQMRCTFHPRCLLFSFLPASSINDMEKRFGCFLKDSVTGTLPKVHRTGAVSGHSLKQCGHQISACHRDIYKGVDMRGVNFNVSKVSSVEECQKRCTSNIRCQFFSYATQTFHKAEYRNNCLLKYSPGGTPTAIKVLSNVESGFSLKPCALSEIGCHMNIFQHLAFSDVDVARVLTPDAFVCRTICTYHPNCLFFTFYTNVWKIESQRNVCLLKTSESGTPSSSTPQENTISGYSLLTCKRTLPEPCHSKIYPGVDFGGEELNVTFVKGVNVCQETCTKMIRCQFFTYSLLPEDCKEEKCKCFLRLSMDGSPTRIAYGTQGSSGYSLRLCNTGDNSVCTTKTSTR
Sequence of Plasma kallikrein (P03952 391-638 limits assumed): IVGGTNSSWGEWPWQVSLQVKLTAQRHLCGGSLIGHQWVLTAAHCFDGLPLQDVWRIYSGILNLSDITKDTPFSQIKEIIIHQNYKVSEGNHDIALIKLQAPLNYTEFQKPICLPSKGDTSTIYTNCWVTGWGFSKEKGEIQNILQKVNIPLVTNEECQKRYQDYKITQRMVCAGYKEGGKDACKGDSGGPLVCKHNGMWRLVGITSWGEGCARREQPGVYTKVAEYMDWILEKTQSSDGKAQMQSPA

`N=C(N)NC(=O)c1nc(Cl)c(N2CCCCCC2)nc1N` [N,N-HEXAMETHYLENEAMILORIDE]: the IC50 in [1] is more than 50 µM; in [2] it was more than 10 µM; in data set [4], 2.4 µM; in data set [6] it was more than 50 µM; in [7], more than 10 µM; in data set [8] it was 2.8 µM. In addition, the IC50 is more than 10 µM in data set [10]; 20.2 µM in [12]; 6.6 µM in [13]; more than 50 µM in data set [15]; more than 50 µM in data set [16]. Further, the Activity entry is recorded as “Non-Toxic” in data set [3], “Non-Toxic” in data set [9] and 24% in [11]. The figures for the Ki in [5] and in data set [14] were 9.31 µM and 1.36 µM, respectively.

On to `N=C(N)NC(=O)c1nc(-c2cc3ccccc3o2)c(N2CCCCCC2)nc1N`, for which the IC50 was 11.3 µM in data set [1]; more than 10 µM in [2]; 0.53 µM in [4]; more than 50 µM in [6]; more than 10 µM in [7]; 3.1 µM in [8]. Moreover, the IC50 in [10] was more than 10 µM; in [12], 12.7 µM; in [13], 4.6 µM; in data set [15], 31 µM; in [16], more than 50 µM. For the same molecule, the Activity entry in [3], in data set [9] and in [11] was “Non-Toxic” each time. Besides, in data set [17], the outcome was Active. Further, the Ki in data set [5] worked out at 1.8 µM; in data set [14], 0.183 µM.

Turning to `COc1ncc(-c2nc(C(=O)NC(=N)N)c(N)nc2N2CCCCCC2)cn1`, the IC50 is more than 50 µM in data set [1]; more than 20 µM in data set [2]; 0.039 µM in data set [4]; more than 50 µM in data set [6]; more than 20 µM in [7]; 74.9 µM in data set [8]. Further, the 50% inhibitory concentration (IC50) in data set [10] was more than 20 µM; in [12], 57.3 µM; in data set [13], 44.8 µM; in [15], more than 50 µM; in data set [16], more than 50 µM. The Activity entry in data set [3] is reported as “Non-Toxic”; in data set [9] it was “Non-Toxic”; in data set [11], 24%. Also, the result in [17] was Active. The Ki in data set [5] was 1.61 µM; in [14], 0.053 µM.
